Converted amounts (≈) assume the structure as drawn.
Legend:
Assay type in all cases: functional
Escherichia coli [1] = assay: In vitro antibacterial activity was measured on gram negative bacteria Escherichia coli UBMS 88-1 tet-B(efflux resistance) cell lines
Escherichia coli [2] = assay: In vitro antibacterial activity was measured on gram negative bacteria Escherichia coli UBMS 90-4 tet-M (ribosomal protection) cell lines
Summary of the method: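 Agar dilution MIC on Mueller-Hinton II agar. Inoculum (1–5) × 10^5 CFU/mL, drug range 32–0.004 μg/mL. Plates incubated 18 h at 35 °C in a forced-air incubator. MIC is the lowest concentration that inhibits growth. The strain panel covered tetracycline-sensitive and -resistant strains. Tetracycline, minocycline and doxycycline were run as standards in each assay.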

Escherichia coli [3] = assay: In vitro antibacterial activity was measured on gram negative bacteria Escherichia coli UBMS 90-5 sensitive cell lines
Summary of the method: (§1)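 MIC by agar dilution on Mueller-Hinton II agar; inoculum (1–5) × 10^5 CFU/mL; antibiotic range 32–0.004 μg/mL; plates incubated 18 h at 35 °C in forced-air incubator. MIC taken as lowest concentration inhibiting growth. Tetracycline, minocycline and doxycycline run as standards in each assay.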

Staphylococcus aureus [4] = assay: In vitro antibacterial activity was measured on gram positive bacteria Staphylococcus aureus UBMS 90-1 tet-M (ribosomal protection) cell lines; summary of the method: as §1
Staphylococcus aureus [5] = assay: In vitro antibacterial activity was measured on gram positive bacteria Staphylococcus aureus UBMS 90-3 sensitive cell lines; summary of the method: as §1
Staphylococcus aureus [6] = assay: In vitro antibacterial activity was measured on gram positive bacteria Staphylococcus aureus smith cell lines; summary of the method: as §1
Escherichia coli [7] = assay: In vitro antibacterial activity was measured on gram negative bacteria Escherichia coli J3272 tet-C(efflux resistance) cell lines
Escherichia coli [8] = assay: In vitro antibacterial activity was measured on gram negative bacteria Escherichia coli PRP-1 tet-a(efflux resistance) cell lines
Staphylococcus aureus [9] = assay: In vitro antibacterial activity was measured on gram positive bacteria Staphylococcus aureus UBMS 88-7 tet-k(efflux resistance) cell lines

Structure (SMILES)	MIC (Escherichia coli [1]) [µg/mL]	MIC (Escherichia coli [2]) [µg/mL]	MIC (Escherichia coli [3]) [µg/mL]	MIC (Staphylococcus aureus [4]) [µg/mL]	MIC (Staphylococcus aureus [5])	MIC (Staphylococcus aureus [6]) [µg/mL]	MIC (Escherichia coli [7]) [µg/mL]	MIC (Escherichia coli [8]) [µg/mL]	MIC (Staphylococcus aureus [9]) [µg/mL]
CC(C)C(=O)Nc1ccc2c(c1O)C(=O)C1=C(O)[C@]3(O)C(O)=C(C(N)=O)C(=O)[C@@H](N(C)C)C3[C@@H](O)C1[C@H]2C (some centres undefined)	16 (≈ 30.2 µM)	> 32	> 32	> 32	0.5 µg/mL (≈ 0.944 µM)	1 (≈ 1.89 µM)	–	–	–
C[C@H]1c2cccc(O)c2C(=O)C2=C(O)[C@]3(O)C(O)=C(C(N)=O)C(=O)[C@@H](N(C)C)[C@@H]3[C@@H](O)C21 (some centres undefined)	32 (≈ 72 µM)	> 32	1 (≈ 2.25 µM)	8 (≈ 18 µM)	0.12 µg/mL (≈ 0.27 µM)	0.12 (≈ 0.27 µM)	16 (≈ 36 µM)	16 (≈ 36 µM)	–
C[C@H]1c2ccc(NC(=O)CN3CCCCC3)c(O)c2C(=O)C2=C(O)[C@]3(O)C(O)=C(C(N)=O)C(=O)[C@@H](N(C)C)C3[C@@H](O)C21 (some centres undefined)	–	1 (≈ 1.71 µM)	0.5 (≈ 0.855 µM)	1 (≈ 1.71 µM)	0.12 µg/mL (≈ 0.205 µM)	0.25 (≈ 0.428 µM)	–	2 (≈ 3.42 µM)	–
C[C@H](N)C(=O)Nc1ccc2c(c1O)C(=O)C1=C(O)[C@]3(O)C(O)=C(C(N)=O)C(=O)[C@@H](N(C)C)C3[C@@H](O)C1[C@H]2C (some centres undefined)	16 (≈ 30.2 µM)	8 (≈ 15.1 µM)	8 (≈ 15.1 µM)	8 (≈ 15.1 µM)	2 µg/mL (≈ 3.77 µM)	2 (≈ 3.77 µM)	> 32	> 32	> 32
C[C@H]1c2ccc(NC(=O)CN)c(O)c2C(=O)C2=C(O)[C@]3(O)C(O)=C(C(N)=O)C(=O)[C@@H](N(C)C)C3[C@@H](O)C21 (some centres undefined)	–	8 (≈ 15.5 µM)	8 (≈ 15.5 µM)	16 (≈ 31 µM)	4 µg/mL (≈ 7.74 µM)	8 (≈ 15.5 µM)	> 32	> 32	> 32
C[C@H]1c2ccc(NC(=O)CN3CCCC3)c(O)c2C(=O)C2=C(O)[C@]3(O)C(O)=C(C(N)=O)C(=O)[C@@H](N(C)C)C3[C@@H](O)C21 (some centres undefined)	–	0.25 (≈ 0.438 µM)	0.5 (≈ 0.876 µM)	1 (≈ 1.75 µM)	0.25 µg/mL (≈ 0.438 µM)	0.5 (≈ 0.876 µM)	1 (≈ 1.75 µM)	2 (≈ 3.51 µM)	4 (≈ 7.01 µM)
CC(C)C[C@H](N)C(=O)Nc1ccc2c(c1O)C(=O)C1=C(O)[C@]3(O)C(O)=C(C(N)=O)C(=O)[C@@H](N(C)C)C3[C@@H](O)C1[C@H]2C (some centres undefined)	2 (≈ 3.49 µM)	1 (≈ 1.75 µM)	1 (≈ 1.75 µM)	1 (≈ 1.75 µM)	0.5 µg/mL (≈ 0.873 µM)	0.5 (≈ 0.873 µM)	4 (≈ 6.99 µM)	16 (≈ 27.9 µM)	2 (≈ 3.49 µM)
CC(=O)Nc1ccc2c(c1O)C(=O)C1=C(O)[C@]3(O)C(O)=C(C(N)=O)C(=O)[C@@H](N(C)C)C3[C@@H](O)C1[C@H]2C (some centres undefined)	–	32 (≈ 63.8 µM)	8 (≈ 16 µM)	> 32	0.25 µg cm··-2	0.5 (≈ 0.997 µM)	–	–	–
CNCC(=O)Nc1ccc2c(c1O)C(=O)C1=C(O)[C@]3(O)C(O)=C(C(N)=O)C(=O)[C@@H](N(C)C)C3[C@@H](O)C1[C@H]2C (some centres undefined)	–	4 (≈ 7.54 µM)	8 (≈ 15.1 µM)	8 (≈ 15.1 µM)	4 µg/mL (≈ 7.54 µM)	8 (≈ 15.1 µM)	> 32	> 32	> 32
CCCCCCCCCC(=O)Nc1ccc2c(c1O)C(=O)C1=C(O)[C@]3(O)C(O)=C(C(N)=O)C(=O)[C@@H](N(C)C)C3[C@@H](O)C1[C@H]2C (some centres undefined)	–	> 32	> 32	> 32	16 µg/mL (≈ 26.1 µM)	> 32	–	–	–
CN(C)CC(=O)Nc1cc(N(C)C)c2c(c1O)C(=O)C1=C(O)[C@]3(O)C(O)=C(C(N)=O)C(=O)[C@@H](N(C)C)[C@@H]3CC1C2 (some centres undefined)	0.5 (≈ 0.897 µM)	0.25 (≈ 0.448 µM)	0.25 (≈ 0.448 µM)	0.5 (≈ 0.897 µM)	0.25 µg/mL (≈ 0.448 µM)	0.25 (≈ 0.448 µM)	2 (≈ 3.59 µM)	2 (≈ 3.59 µM)	2 (≈ 3.59 µM)
C[C@H]1c2ccc(NC(=O)[C@H](Cc3ccccc3)N(C)C)c(O)c2C(=O)C2=C(O)[C@]3(O)C(O)=C(C(N)=O)C(=O)[C@@H](N(C)C)C3[C@@H](O)C21 (some centres undefined)	–	16 (≈ 25.2 µM)	32 (≈ 50.4 µM)	2 (≈ 3.15 µM)	1 µg/mL (≈ 1.58 µM)	4 (≈ 6.3 µM)	–	–	–
C[C@H]1c2ccc(NC(=O)[C@@H](N)CCC(N)=O)c(O)c2C(=O)C2=C(O)[C@]3(O)C(O)=C(C(N)=O)C(=O)[C@@H](N(C)C)C3[C@@H](O)C21 (some centres undefined)	–	> 32	16 (≈ 27.2 µM)	> 32	1 µg/mL (≈ 1.7 µM)	4 (≈ 6.81 µM)	–	–	32 (≈ 54.5 µM)
CC(C)C[C@@H](N)C(=O)Nc1ccc2c(c1O)C(=O)C1=C(O)[C@]3(O)C(O)=C(C(N)=O)C(=O)[C@@H](N(C)C)C3[C@@H](O)C1[C@H]2C (some centres undefined)	–	4 (≈ 6.99 µM)	8 (≈ 14 µM)	> 32	2 µg/mL (≈ 3.49 µM)	2 (≈ 3.49 µM)	16 (≈ 27.9 µM)	–	16 (≈ 27.9 µM)
